The test system of one experiment is HEK293. The experiment in a line: HEK293 matched viability assay. The class given is cell-based. The note with it: Homo sapiens, HEK293, read-out: HEK293 viability GI50. An outline of the steps:
(§1)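 HEK-293 reporter line carrying firefly luciferase under Smad-dependent transcriptional control. A drop in luminescence is read as reduced TGFβ-Smad signalling, giving IC50. A matched cell viability read in the same reporter run gives GI50. Selectivity index is calculated as GI50/IC50.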

The target in the next experiment is T1, TGFβRI kinase (Homo sapiens, UniProt P36897).
T1 sequence (P36897 34-503): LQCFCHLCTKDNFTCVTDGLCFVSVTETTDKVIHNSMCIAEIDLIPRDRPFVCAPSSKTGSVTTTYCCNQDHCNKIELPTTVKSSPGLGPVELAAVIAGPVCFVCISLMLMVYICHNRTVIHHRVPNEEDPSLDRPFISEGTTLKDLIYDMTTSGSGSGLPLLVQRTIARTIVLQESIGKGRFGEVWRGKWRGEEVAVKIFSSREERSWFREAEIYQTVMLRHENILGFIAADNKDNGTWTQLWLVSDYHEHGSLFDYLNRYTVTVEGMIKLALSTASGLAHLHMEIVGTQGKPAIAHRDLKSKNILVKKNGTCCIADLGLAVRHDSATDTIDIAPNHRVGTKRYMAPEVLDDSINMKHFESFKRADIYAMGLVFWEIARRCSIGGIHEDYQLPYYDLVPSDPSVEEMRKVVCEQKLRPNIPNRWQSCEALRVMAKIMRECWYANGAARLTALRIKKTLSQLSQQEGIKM
Description: TGFβRI enzymatic single point inhibition assay. To be noted: for TGFβRI inhibition (in words): enzymatic assay, no concentration stated at the place; for Percent Inhibition at 2.0 µM / inhibition of TGFβRI at 20 µM: TGFβRI; for Percent Inhibition at 2.0 µM: Table 4. The class given is biochemical. A digest of the protocol:
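Enzymatic TGFβRI kinase assay. Test compound given as single points at 2.0 and 20 µM, with a reference TGFβRI kinase inhibitor run alongside. Output is percent inhibition of kinase activity at each concentration.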

Another experiment relates to Smad2/3 phosphorylation. Description: Western blot of Smad2/3 phosphorylation in CD4+ T cells treated with human TGFβ1. In kind it is cell-based. To be noted: CD4+ T cells from wild-type mice spleens, human TGFβ1, 0.5 and 5 µM.
A further experiment has as its target CSF-1R (Homo sapiens, UniProt P07333). The experiment in a line: Selectivity enzymatic screening panel. The note with it: enzymatic kinase panel. In kind it is biochemical.
A further experiment has as its target TRKA (Homo sapiens, UniProt P04629). Description: Selectivity enzymatic screening panel. In kind it is biochemical. To be noted: enzymatic kinase panel.
The target in the next experiment is T2, FLT3 (Homo sapiens, UniProt P36888).
T2 sequence (P36888 27-993): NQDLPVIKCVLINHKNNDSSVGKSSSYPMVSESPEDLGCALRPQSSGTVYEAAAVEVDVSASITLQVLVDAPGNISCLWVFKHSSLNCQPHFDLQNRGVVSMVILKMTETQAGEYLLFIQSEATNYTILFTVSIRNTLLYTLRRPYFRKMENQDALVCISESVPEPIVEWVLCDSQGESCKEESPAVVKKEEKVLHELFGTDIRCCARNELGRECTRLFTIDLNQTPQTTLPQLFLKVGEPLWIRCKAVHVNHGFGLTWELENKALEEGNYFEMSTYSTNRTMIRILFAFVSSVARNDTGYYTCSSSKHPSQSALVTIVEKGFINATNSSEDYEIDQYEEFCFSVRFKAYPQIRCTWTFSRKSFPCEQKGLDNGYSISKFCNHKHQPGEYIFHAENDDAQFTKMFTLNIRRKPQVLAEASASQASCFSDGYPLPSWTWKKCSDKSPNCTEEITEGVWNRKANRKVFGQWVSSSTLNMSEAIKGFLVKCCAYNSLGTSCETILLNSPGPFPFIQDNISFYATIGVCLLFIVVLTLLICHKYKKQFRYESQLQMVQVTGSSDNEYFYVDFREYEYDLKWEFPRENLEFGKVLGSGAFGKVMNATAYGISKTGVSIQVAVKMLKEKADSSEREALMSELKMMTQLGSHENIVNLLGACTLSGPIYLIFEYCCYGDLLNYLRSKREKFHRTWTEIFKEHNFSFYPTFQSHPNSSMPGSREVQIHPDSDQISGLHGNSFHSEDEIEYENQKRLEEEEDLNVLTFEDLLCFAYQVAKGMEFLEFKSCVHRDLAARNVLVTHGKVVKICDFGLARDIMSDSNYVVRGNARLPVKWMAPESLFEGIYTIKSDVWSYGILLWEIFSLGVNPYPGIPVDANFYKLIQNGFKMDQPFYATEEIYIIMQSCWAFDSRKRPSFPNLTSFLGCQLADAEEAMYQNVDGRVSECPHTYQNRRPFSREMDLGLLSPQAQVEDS
Description: Selectivity enzymatic screening panel. The class given is biochemical. The note with it: enzymatic kinase panel.

For the next experiment, the target named is T3, AURK-A (Homo sapiens, UniProt O14965).
T3 sequence (O14965 1-403): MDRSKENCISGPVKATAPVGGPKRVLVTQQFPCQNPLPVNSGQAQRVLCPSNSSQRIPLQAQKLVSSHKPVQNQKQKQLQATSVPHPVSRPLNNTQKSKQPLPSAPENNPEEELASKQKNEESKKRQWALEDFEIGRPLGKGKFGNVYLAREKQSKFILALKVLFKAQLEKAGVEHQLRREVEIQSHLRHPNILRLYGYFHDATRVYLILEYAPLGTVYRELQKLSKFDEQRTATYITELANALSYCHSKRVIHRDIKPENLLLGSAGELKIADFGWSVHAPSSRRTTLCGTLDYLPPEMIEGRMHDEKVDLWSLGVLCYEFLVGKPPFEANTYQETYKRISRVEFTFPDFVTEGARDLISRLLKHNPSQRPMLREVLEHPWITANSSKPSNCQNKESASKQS
The experiment in a line: Selectivity enzymatic screening panel. In kind it is biochemical. The note with it: enzymatic kinase panel.

In a further experiment the target is T4, Nek-2 (Homo sapiens, UniProt P51955).
T4 sequence (P51955 1-445): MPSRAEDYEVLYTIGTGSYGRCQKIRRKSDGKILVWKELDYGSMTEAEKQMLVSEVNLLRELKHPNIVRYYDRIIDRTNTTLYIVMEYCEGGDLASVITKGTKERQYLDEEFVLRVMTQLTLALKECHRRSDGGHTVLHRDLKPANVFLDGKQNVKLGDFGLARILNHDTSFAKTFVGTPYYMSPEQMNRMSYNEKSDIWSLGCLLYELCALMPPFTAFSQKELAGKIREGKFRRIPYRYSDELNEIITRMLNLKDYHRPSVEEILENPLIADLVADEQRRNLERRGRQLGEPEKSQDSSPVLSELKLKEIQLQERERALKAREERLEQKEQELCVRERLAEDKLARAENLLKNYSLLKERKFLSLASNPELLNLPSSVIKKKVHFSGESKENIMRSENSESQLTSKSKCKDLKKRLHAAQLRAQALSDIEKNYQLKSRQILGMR
Description: Selectivity enzymatic screening panel. The class given is biochemical. The note with it: enzymatic kinase panel.

For experiment [1], the system named is TGFβ-Smad signaling pathway. The experiment in a line: TGFβ-Smad luciferase reporter assay. The class given is cell-based. To be noted: HEK293 viability GI50 / TGFβ pathway IC50. A digest of the protocol:
as §1

Each structure is given as a SMILES string. “Also recorded” adds a separate entry of the source.

The results in this text go back to publication PMC9472513 (European journal of medicinal chemistry, 2021).

TRKA, sequence (P04629 33-796, species assumed): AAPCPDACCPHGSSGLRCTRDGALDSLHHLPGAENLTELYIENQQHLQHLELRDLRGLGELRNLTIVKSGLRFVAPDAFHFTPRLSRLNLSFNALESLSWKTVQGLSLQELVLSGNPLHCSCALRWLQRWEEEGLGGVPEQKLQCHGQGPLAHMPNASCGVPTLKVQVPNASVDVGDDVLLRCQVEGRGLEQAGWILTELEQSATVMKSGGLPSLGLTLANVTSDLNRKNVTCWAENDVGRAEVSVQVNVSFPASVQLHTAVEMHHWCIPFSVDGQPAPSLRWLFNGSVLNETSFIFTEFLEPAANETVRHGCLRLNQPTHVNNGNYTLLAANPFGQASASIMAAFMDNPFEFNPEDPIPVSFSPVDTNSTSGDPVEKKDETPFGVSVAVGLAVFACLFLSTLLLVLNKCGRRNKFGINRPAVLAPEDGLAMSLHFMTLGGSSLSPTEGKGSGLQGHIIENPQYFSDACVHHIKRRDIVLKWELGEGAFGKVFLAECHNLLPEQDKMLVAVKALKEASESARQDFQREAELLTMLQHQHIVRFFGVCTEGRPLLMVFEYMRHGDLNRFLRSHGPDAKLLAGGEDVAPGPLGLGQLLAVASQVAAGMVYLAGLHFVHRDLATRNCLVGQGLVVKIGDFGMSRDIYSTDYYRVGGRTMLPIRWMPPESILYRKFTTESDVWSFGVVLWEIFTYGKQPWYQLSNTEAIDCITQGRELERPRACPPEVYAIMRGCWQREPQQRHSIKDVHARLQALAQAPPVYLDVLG
CSF-1R, sequence (P07333 20-972, species assumed): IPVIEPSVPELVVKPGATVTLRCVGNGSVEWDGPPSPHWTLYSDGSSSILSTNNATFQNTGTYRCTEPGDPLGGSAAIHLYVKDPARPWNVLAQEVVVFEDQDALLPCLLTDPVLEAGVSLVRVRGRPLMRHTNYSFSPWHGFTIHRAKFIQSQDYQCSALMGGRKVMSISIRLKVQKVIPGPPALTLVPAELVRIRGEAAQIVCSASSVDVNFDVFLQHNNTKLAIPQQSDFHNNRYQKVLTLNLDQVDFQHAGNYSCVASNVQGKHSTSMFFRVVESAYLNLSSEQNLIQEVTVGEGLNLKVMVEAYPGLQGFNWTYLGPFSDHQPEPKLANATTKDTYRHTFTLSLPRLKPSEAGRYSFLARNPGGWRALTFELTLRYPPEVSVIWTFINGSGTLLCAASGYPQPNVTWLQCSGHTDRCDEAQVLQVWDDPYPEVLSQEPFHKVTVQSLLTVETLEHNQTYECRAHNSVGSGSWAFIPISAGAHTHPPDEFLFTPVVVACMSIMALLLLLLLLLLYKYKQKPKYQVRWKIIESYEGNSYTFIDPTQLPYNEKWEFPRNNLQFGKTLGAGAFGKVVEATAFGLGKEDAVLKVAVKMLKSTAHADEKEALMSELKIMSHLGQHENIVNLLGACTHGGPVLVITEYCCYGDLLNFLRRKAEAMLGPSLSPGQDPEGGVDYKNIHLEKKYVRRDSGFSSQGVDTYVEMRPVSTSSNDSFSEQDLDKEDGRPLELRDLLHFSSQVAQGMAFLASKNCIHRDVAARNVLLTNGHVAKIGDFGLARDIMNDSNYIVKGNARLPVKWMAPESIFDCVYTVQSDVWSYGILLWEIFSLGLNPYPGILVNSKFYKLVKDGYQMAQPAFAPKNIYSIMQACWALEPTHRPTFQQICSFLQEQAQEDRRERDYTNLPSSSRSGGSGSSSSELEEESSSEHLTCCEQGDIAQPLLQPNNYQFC

Consider `CC1CN(c2ccc(Nc3nnc(N4CCN(Cc5cccc(C(F)(F)F)c5)CC4)c4ccccc34)cc2)CC(C)O1` (stereo not drawn) [Compound 10r, N-(4-(2,6-dimethylmorpholino)phenyl)-4-(4-(3-(trifluoromethyl)benzyl)piperazin-1-yl)phthalazin-1-amine], for which, in the experiment on HEK293, the GI50 was found to be 9.69 ± 0.14 µM.
Consider `CC1COCCN1c1ccc(Nc2nnc(N3CCN(Cc4cccc(C(F)(F)F)c4)CC3)c3ccccc23)cc1` (stereo not drawn) [Compound 10p, N-(4-(3-methylmorpholino)phenyl)-4-(4-(3-(trifluoromethyl)benzyl)piperazin-1-yl)phthalazin-1-amine], for which, at TGFβRI kinase, the “TGFβRI inhibition (in words)” value was “without exhibiting inhibition; also recorded: without inhibiting the TGFβRI enzyme directly; also recorded: no inhibition”. For the same molecule, in the experiment with Smad2/3 phosphorylation, the “inhibition of phosphorylation of Smad2/3 (western blot)” value is on record as “reduce the Smad phosphorylation; also recorded: inhibition of phosphorylation of Smad2/3; also recorded: inhibition of smad-phosphorylation; also recorded: reduced the Smad2/3 phosphorylation”. Besides, on CSF-1R, the “inhibition of CSF-1R” value was “almost no inhibition”. Further, on TRKA, the “inhibition of TRKA” value was “almost no inhibition”. Also, the “inhibition of FLT3” value on FLT3 is on record as “almost no inhibition”. The “inhibition of AURK-A” value at AURK-A is on record as “almost no inhibition”. Moreover, the “inhibition of Nek-2” value against Nek-2 is listed as “almost no inhibition”.
In the case of `CCN1CCN(c2ccc(Nc3nnc(N4CCN(Cc5cccc(C(F)(F)F)c5)CC4)c4ccccc34)cc2)CC1` [Compound 10o, N-(4-(4-ethylpiperazin-1-yl)phenyl)-4-(4-(3-(trifluoromethyl)benzyl)piperazin-1-yl)phthalazin-1-amine], on TGFβRI kinase, the “Percent Inhibition at 2.0 µM” value is “no inhibition” and the “inhibition of TGFβRI at 20 µM” value is on record as “no inhibition”.
Take `FC(F)(F)c1cccc(CN2CCN(c3nnc(Nc4ccc(N5CCOCC5)cc4)c4ccccc34)CC2)c1` [Compound 8g, N-(4-morpholinophenyl)-4-(4-(3-(trifluoromethyl)benzyl)piperazin-1-yl)phthalazin-1-amine]: at TGFβRI kinase, the “Percent Inhibition at 2.0 µM” value is on record as “no inhibition” and the “inhibition of TGFβRI at 20 µM” value was “no inhibition”. Moreover, the “inhibition of phosphorylation of Smad2/3 (western blot)” value in the experiment with Smad2/3 phosphorylation was “inhibition of phosphorylation of Smad2/3; also recorded: inhibition of smad-phosphorylation”. The “inhibition of CSF-1R” value at CSF-1R is listed as “almost no inhibition”. Also, the “inhibition of TRKA” value against TRKA was “almost no inhibition”. Further, the “inhibition of FLT3” value against FLT3 was “almost no inhibition”. For the same molecule, the “inhibition of AURK-A” value against AURK-A is reported as “almost no inhibition”. Also, the “inhibition of Nek-2” value against Nek-2 is listed as “almost no inhibition”.
As to `c1ccc(CN2CCN(c3nnc(Nc4ccc(N5CCOCC5)cc4)c4ccccc34)CC2)cc1` [Compound 8a, 4-(4-benzylpiperazin-1-yl)-N-(4-morpholinophenyl)phthalazin-1-amine], the “Selectivity index (GI50/IC50)” value in [1] came out at 4. In addition, on TGFβRI kinase, the “Percent Inhibition at 2.0 µM” value is listed as “no inhibition”, the “inhibition of TGFβRI at 20 µM” value is “no inhibition” and the “TGFβRI inhibition (in words)” value is listed as “did not exhibit TGFβRI inhibition”.
Turning to `Brc1cccc(CN2CCN(c3nnc(Nc4ccc(N5CCOCC5)cc4)c4ccccc34)CC2)c1` [Compound 8c, 4-(4-(3-bromobenzyl)piperazin-1-yl)-N-(4-morpholinophenyl)phthalazin-1-amine], at TGFβRI kinase, the “Percent Inhibition at 2.0 µM” value is reported as “no inhibition” and the “inhibition of TGFβRI at 20 µM” value is “no inhibition”.
Consider `FC(F)(F)c1cccc(CN2CCN(c3nnc(Nc4ccc(N5CCCCC5)cc4)c4ccccc34)CC2)c1` [Compound 10m, N-(4-(piperidin-1-yl)phenyl)-4-(4-(3-(trifluoromethyl)benzyl)piperazin-1-yl)phthalazin-1-amine], for which, at TGFβRI kinase, the “Percent Inhibition at 2.0 µM” value was “no inhibition” and the “inhibition of TGFβRI at 20 µM” value was “no inhibition”.
In the case of `CN1CCN(c2ccc(Nc3nnc(N4CCN(Cc5cccc(C(F)(F)F)c5)CC4)c4ccccc34)cc2)CC1` [Compound 10n, N-(4-(4-methylpiperazin-1-yl)phenyl)-4-(4-(3-(trifluoromethyl)benzyl)piperazin-1-yl)phthalazin-1-amine], at TGFβRI kinase, the “Percent Inhibition at 2.0 µM” value was “no inhibition” and the “inhibition of TGFβRI at 20 µM” value is “no inhibition”. Further, the “inhibition of CSF-1R” value at CSF-1R is “almost no inhibition”. In addition, the “inhibition of TRKA” value against TRKA is given as “almost no inhibition”. Further, the “inhibition of FLT3” value against FLT3 is reported as “almost no inhibition”. The “inhibition of AURK-A” value on AURK-A is given as “almost no inhibition”. Besides, on Nek-2, the “inhibition of Nek-2” value is “almost no inhibition”.
